Results pooled from the literature.
Each line is one published result; the experiments were not run side by side.
Target: Tyrosine-protein kinase Blk (BLK, Homo sapiens, UniProt P51451)

C=CC(=O)N1CCC(C(=O)NCC(=O)N2CCN(c3nc(-c4cnc(N)nc4C(F)F)nc(N4CCOCC4)n3)CC2)CC1
remaining binding (binding; competition with immobilised ligand; 1 µM): 100%

COc1ccc2c(O[C@@H]3C[C@H]4C(=O)N[C@]5(C(=O)O)CC5/C=C\CCCCC[C@H](NC(=O)OC5CCCC5)C(=O)N4C3)cc(-c3csc(NC(=O)C(C)C)n3)nc2c1C (stereo partly shown)
remaining binding (cell-free assay; competition with immobilised ligand; 1 µM): 97%

c1cncc(-c2cccc(Nc3nccc(NC4CCCCC4)n3)c2)c1
remaining binding (binding; competition with immobilised ligand; 10 µM): 5.8%

O=C(NCCCN1CCOCC1)c1ccc(Nc2ncc(Cl)c(-c3ccc(Cl)s3)n2)cc1
remaining binding (binding; competition with immobilised ligand; 1 µM): 100%

Cc1cnn2ncc(-c3ccnc(N(C)C)n3)c2c1
remaining binding (binding; 1 µM): 28%

FC(F)(F)Oc1cccc(-c2cnc3ccc(-c4ccncc4)nn23)c1
remaining binding (cell-free assay; competition with immobilised ligand; 5 µM): 51%

COc1ccnn2ncc(-c3ccnc(N(C)C)n3)c12
remaining binding (binding; 1 µM): 100%

COc1ncc2cc3ccccc3nc2c1C#N
remaining binding (cell-free assay; competition with immobilised ligand; 5 µM): 87%

Cc1nc(C2CCN(C(=O)c3ccc(OC(F)(F)F)cc3N)CC2)c2ncc(N3CCN(C)CC3)cc2n1
remaining binding (cell-free assay; competition with immobilised ligand; 1 µM): 97%

O=C(c1ccc(Nc2nccc(-c3cc4ccccc4s3)n2)cc1)N1CCC(N2CCCC2)CC1
remaining binding (binding; competition with immobilised ligand; 1 µM): 100%

FC(F)(F)c1ccc2c(c1)nc(-c1cccnc1)n2C1CC1
remaining binding (cell-free assay; competition with immobilised ligand; 1 µM): 96%

F[C@@H]1CCN(c2nccc(-c3cnn4ncccc34)n2)C1
remaining binding (binding; 1 µM): 100%

CO[C@@H](C)c1c(Nc2ccc([C@@H](N(C)C(=O)C3CCS(=O)(=O)CC3)C(F)(F)F)cc2)cnc2cc(Cl)nn12
remaining binding (cell-free assay; competition with immobilised ligand; 1 µM): 56%

O=C(Nc1c[nH]nc1C(=O)NC1CCNCC1)c1cc(F)cc(F)c1
remaining binding (binding; competition with immobilised ligand; 1 µM): 83%

COc1ccc2c(c1)O[C@H](c1ccc(OC)c(OC)c1)C[C@@H]2NC(=O)C1(c2ccc3c(c2)OC(F)(F)O3)CC1
remaining binding (cell-free assay; competition with immobilised ligand; 1 µM): 100%

CC1CCCN1c1nccc(-c2cnn3ncccc23)n1 (stereo not shown)
remaining binding (binding; 1 µM): 100%

O=C(c1ccc(Nc2ncc(Cl)c(-c3cc4ccccc4s3)n2)cc1)N1CCC(N2CCCC2)CC1
remaining binding (binding; competition with immobilised ligand; 1 µM): 100%

CNC(=O)[C@@H]1CC[C@@H](n2c(-c3ccc4cnccc4c3)nc3ccc(C(=O)NCc4cccc(C(N)=O)c4)cc32)C1
remaining binding (binding; competition with immobilised ligand; 1 µM): 91%

CN([C@@H]1CCc2c(CC(=O)O)c3cc(S(C)(=O)=O)ccc3n2C1)S(=O)(=O)c1ccc(F)cc1
remaining binding (cell-free assay; competition with immobilised ligand; 1 µM): 99%

N[C@H]1CCN(c2nccc(-c3cnn4ncccc34)n2)C1
remaining binding (binding; 1 µM): 100%

Cn1nc(C(F)(F)F)cc1-c1cnc(N2CCc3cc(S(=O)(=O)Nc4c(F)cc(Cl)cc4F)cc(N4CCCC4=O)c32)nc1
remaining binding (cell-free assay; competition with immobilised ligand; 1 µM): 100%

C[C@@H]1CCN(c2nccc(-c3cnn4ncccc34)n2)C1
remaining binding (binding; 1 µM): 100%
